Data from ChEMBL document CHEMBL3526153, “Metabolism of gambogic acid in rats: a rare intestinal metabolic pathway responsible for its final disposition” (Drug Metab Dispos, 2011).

Assays:
[1] = Retention time of the compound in Sprague-Dawley rat bile treated with gambogic acid at 4 mg/kg, iv measured over 24 hrs by LC-DAD-MS/MS analysis; format: ADME, organism-based; parameters: dose 4 mg/kg, route intravenous; conditions: in vivo
Method in brief: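 SD rats, n=4, bile-duct cannulated under chloral hydrate and allowed 1 h recovery. GA 4 mg/kg i.v.; bile collected on ice, pooled 0–24 h. C18 LC-DAD-MS/MS at 0.25 mL/min with acetonitrile gradient (38% to 80%) in 10 mM ammonium acetate, 40 °C, negative ESI.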

[2] = Retention time of the compound in Sprague-Dawley rat bile at 4 mg/kg, iv measured over 24 hrs by LC-DAD-MS/MS analysis; format: ADME, organism-based; parameters: dose 4 mg/kg, route intravenous; conditions: in vivo
Method in brief: (§1)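 Four SD rats bile-duct cannulated under chloral hydrate anesthesia, allowed 1 h recovery, pre-dose bile taken. Dosed 4 mg/kg GA i.v. Bile collected on ice and pooled 0–24 h, stored -20 °C. Gradient C18 LC (acetonitrile/10 mM ammonium acetate), 40 °C column, negative-ion ESI MS/MS.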

[3] = system: Liver microsome; assay: Drug metabolism in rat liver microsomes assessed as 9,10-epoxyl-gambogic acid formation at 50 uM preincubated for 10 mins by LC-MS/MS analysis in absence of NADPH; format: ADME
Method in brief: (§2)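 GA 50 µM with rat liver microsomes 1.0 mg/mL in 0.1 M PBS pH 7.4, pre-incubated 10 min at 37 °C. Started with NADPH (6.0 mM final) and run 1 h at 37 °C. Controls lacked NADPH or microsomes; duplicate. Stopped with ice-cold acetonitrile, centrifuged, supernatant dried and reconstituted. Isocratic LC (65% acetonitrile), negative-ion ESI MS/MS.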

[4] = Drug metabolism in Sprague-Dawley rat feces assessed as formation of 9,10-epoxyl-gambogic acid at 4 mg/kg, iv measured over 24 hrs by LC-DAD-MS/MS analysis; format: ADME, organism-based; parameters: dose 4 mg/kg, route intravenous; conditions: in vivo
Method in brief: (§3)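 SD rats (250 ± 20 g), 4 mg/kg GA injection given i.v. via tail vein in 2 mL; feces from four rats pooled 0–24 h, stored -20 °C. Feces (0.6 g) homogenized in acetonitrile-water 50:50, sonicated, centrifuged, filtered, then extracted with ethyl acetate, dried under N2 at 40 °C, reconstituted in mobile phase. Gradient C18 LC, negative-ion ESI MS/MS.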

[5] = Drug metabolism in intestine (unknown origin) assessed as 10-beta sulfonic gambogic acid formation; format: ADME, tissue-based
Method in brief: (§4)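 Intestinal contents from undosed rats homogenized in 5 mL water, spiked with 100 µL of 1.0 mg/mL GA, incubated at 37 °C about 24 h, in duplicate. 1 mL extracted with ethyl acetate. LC-MS/MS in negative ESI with SIM at m/z 709.3.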

[6] = system: Plasma; assay: Drug metabolism in Sprague-Dawley rat plasma assessed as 10-OHGA formation at 4 mg/kg, iv measured over 4 hrs by LC-DAD-MS/MS analysis; format: ADME, organism-based; parameters: dose 4 mg/kg, route intravenous; conditions: in vivo
Method in brief: (§5)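 Six SD rats dosed 4 mg/kg GA i.v. via tail vein. Tail-vein blood taken before and 0.033–4 h post-dose into heparinized tubes, centrifuged 3000 × g 10 min at 4 °C, and plasma pooled 0–4 h. 1 mL extracted with 4 mL ethyl acetate, dried under N2 at 40 °C, reconstituted. Isocratic C18 LC (68% acetonitrile), negative-ion ESI MS/MS.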

[7] = system: Liver microsome; assay: Drug metabolism in rat liver microsomes assessed as glucuronidation product formation at 50 uM preincubated for 10 mins followed by UDPGA addition measured after 2 hrs by LC-MS/MS analysis; format: ADME
Method in brief: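 GA 50 µM with alamethicin-treated rat liver microsomes 1.0 mg/mL and saccharic acid-1,4-lactone 6 mM in 0.05 M Tris-HCl pH 7.4, pre-incubated 10 min at 37 °C. Started with UDPGA (6.0 mM) and run 2 h at 37 °C. Controls lacked UDPGA or microsomes; duplicate. Acetonitrile quench, gradient LC, negative-ion ESI MS/MS.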

[8] = Drug excretion in Sprague-Dawley rat feces at 2 mg/kg, iv measured within 48 hrs; format: ADME, organism-based; parameters: dose 2 mg/kg, route intravenous; conditions: read-out: Drug excretion
[9] = Drug metabolism in Sprague-Dawley rat gut assessed as formation of 10-beta sulfonic gambogic acid at 4 mg/kg, iv; format: ADME, organism-based; parameters: dose 4 mg/kg, route intravenous; conditions: in vivo
[10] = Drug metabolism in Sprague-Dawley rat bile assessed as formation of 10-beta sulfonic gambogic acid at 4 mg/kg, iv measured over 24 hrs by LC-DAD-MS/MS analysis; format: ADME, organism-based; parameters: dose 4 mg/kg, route intravenous; conditions: in vivo; method in brief: as §1
[11] = Drug metabolism in rat liver microsomes assessed as SULT-mediated sulfonation; format: ADME
[12] = system: Plasma; assay: Drug level in Sprague-Dawley rat plasma at 4 mg/kg, iv measured over 4 hrs by LC-DAD-MS/MS analysis; format: ADME, organism-based; parameters: dose 4 mg/kg, route intravenous; conditions: in vivo; method in brief: as §5
[13] = Drug metabolism in intestine (unknown origin) assessed as 10-alpha sulfonic gambogic acid formation; format: ADME, tissue-based; method in brief: as §4
[14] = Drug level in Sprague-Dawley rat feces at 4 mg/kg, iv measured over 24 hrs by LC-MS/MS analysis; format: ADME, organism-based; parameters: dose 4 mg/kg, route intravenous; conditions: in vivo; method in brief: as §3
[15] = Drug level in Sprague-Dawley rat urine at 4 mg/kg, iv measured over 24 hrs by LC-DAD-MS/MS analysis; format: ADME, organism-based; parameters: dose 4 mg/kg, route intravenous; conditions: in vivo
Method in brief: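 Urine collected from four SD rats and pooled 0–24 h after 4 mg/kg GA i.v. via tail vein; stored -20 °C until LC-MS/MS analysis (negative-ion ESI).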

[16] = Drug metabolism in Sprague-Dawley rat feces assessed as 10-OHGA formation at 4 mg/kg, iv measured over 24 hrs by LC-DAD-MS/MS analysis; format: ADME, organism-based; parameters: dose 4 mg/kg, route intravenous; conditions: in vivo; method in brief: as §3
[17] = Drug metabolism in Sprague-Dawley rat feces assessed as formation of glucuronidation product at 4 mg/kg, iv measured over 24 hrs by LC-DAD-MS/MS analysis; format: ADME, organism-based; parameters: dose 4 mg/kg, route intravenous; conditions: in vivo; method in brief: as §3
[18] = Drug metabolism in Sprague-Dawley rat bile assessed as 10-alpha sulfonic gambogic acid formation of at 4 mg/kg, iv measured over 24 hrs by LC-DAD-MS/MS analysis; format: ADME, organism-based; parameters: dose 4 mg/kg, route intravenous; conditions: in vivo; method in brief: as §1
[19] = Drug metabolism in rat liver microsomes assessed as CYP450-mediated 9,10-epoxyl-gambogic acid formation at 50 uM preincubated for 10 mins followed by NADPH addition measured after 1 hr by LC-DAD-MS/MS analysis; format: ADME; method in brief: as §2
[20] = Drug metabolism in rat liver microsomes assessed as CYP450-mediated 10-OHGA formation at 50 uM preincubated for 10 mins followed by NADPH addition measured after 1 hr by LC-DAD-MS/MS analysis; format: ADME; method in brief: as §2
[21] = system: Liver microsome; assay: Drug metabolism in rat liver microsomes assessed as glucuronidation product formation at 50 uM preincubated for 10 mins followed by UDPGA addition for 2 hrs measured 1 hr post beta-glucuronidase treatment by LC-MS/MS analysis; format: ADME
Method in brief: (§6)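 Dried UDPGA microsomal incubate reconstituted in 0.1 M Tris pH 6.8. For enzymatic hydrolysis, about 830 units β-glucuronidase, 37 °C for 1 h; control without enzyme. For alkaline hydrolysis, with or without 0.5 M NaOH (10 µL), 2 h at room temperature, then neutralized with acetic acid to about pH 7. Analyzed by LC-MS/MS.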

[22] = Drug metabolism in Sprague-Dawley rat gut assessed as formation of 10-alpha sulfonic gambogic acid at 4 mg/kg, iv; format: ADME, organism-based; parameters: dose 4 mg/kg, route intravenous; conditions: in vivo
[23] = system: Liver microsome; assay: Drug metabolism in rat liver microsomes assessed as glucuronidation product formation at 50 uM preincubated for 10 mins followed by UDPGA addition for 2 hrs measured 2 hrs post NaOH treatment by LC-MS/MS analysis; format: ADME; method in brief: as §6
[24] = Drug level in intestine (unknown origin) treated with gambogic acid; format: ADME, tissue-based
Method in brief: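 Intestinal contents from undosed rats homogenized in 5 mL water. 100 μL of 1.0 mg/mL GA solution added, incubated about 24 h at 37 °C, duplicate. 1.0 mL extracted with ethyl acetate. LC-MS/MS with negative ESI, SIM at m/z 709.3 plus full and product-ion scans, acetonitrile gradient 50–90%.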

[25] = Drug level in Sprague-Dawley rat gut treated with gambogic acid at 4 mg/kg, iv; format: ADME, organism-based; parameters: dose 4 mg/kg, route intravenous; conditions: in vivo
[26] = Retention time of the compound in Sprague-Dawley rat feces treated with gambogic acid at 4 mg/kg, iv measured over 24 hrs by LC-DAD-MS/MS analysis; format: ADME, organism-based; parameters: dose 4 mg/kg, route intravenous; conditions: in vivo
Method in brief: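 SD rats (250 ± 20 g), n=4, given GA 4 mg/kg i.v. via tail vein in 2 mL; feces pooled 0–24 h and stored at −20 °C. Feces (0.6 g) homogenized in 50% acetonitrile, sonicated, centrifuged, filtered, then ethyl acetate extraction. Analysed by C18 LC-DAD-MS/MS (gradient 38–80% acetonitrile, 10 mM ammonium acetate, 40 °C), negative ESI.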

## CC(C)=CCC[C@]1(C)C=Cc2c(O)c3c(c(CC=C(C)C)c2O1)O[C@]12C(C3=O)C(O[C@@H]3O[C@H](CO)[C@@H](O)[C@H](O)[C@H]3O)[C@@H]3C[C@H]1C(C)(C)O[C@@]2(C/C=C(/C)C(=O)O)C3=O (some centres not stated)
[1]
  Retention_time: 38.7 min

## CC(C)=CCC[C@]1(C)C=Cc2c(O)c3c(c(CC=C(C)C)c2O1)O[C@]12C(=C[C@@H]4C[C@H]1C(C)(C)O[C@@]2(C/C=C(/C)C(=O)O[C@@H]1O[C@H](CO)[C@@H](O)[C@H](O)[C@H]1O)C4=O)C3=O
[1]
  Retention_time: 40.3 min

## CC(C)=CCC[C@]1(C)C=Cc2c(O)c3c(c(CC=C(C)C)c2O1)O[C@]12C(=C[C@@H]4C[C@H]1C(C)(C)O[C@@]2(C/C=C(/C)C(=O)O)C4=O)C3=O [GAMBOGIC ACID]
[2]
  Retention_time: 44.8 min
[3]
  Drug metabolism: metabolite_not_detected
[4]
  Drug metabolism: metabolite_detected
[5]
  Drug metabolism: metabolite_detected
[6]
  Drug metabolism: metabolite_detected
[7]
  Drug metabolism: metabolite_detected
[8]
  dose excreted at 48 h: 1.04%
[9]
  Drug metabolism: metabolite_detected
[10]
  Drug metabolism: metabolite_not_detected
[11]
  Drug metabolism: metabolite_not_detected
[12]
  Drug uptake: Active
[13]
  Drug metabolism: metabolite_detected
[14]
  Drug uptake: Active
[15]
  Drug uptake: Not Active
[16]
  Drug metabolism: metabolite_detected
[17]
  Drug metabolism: metabolite_detected
[18]
  Drug metabolism: metabolite_not_detected
[19]
  Drug metabolism: metabolite_detected
[20]
  Drug metabolism: metabolite_detected
[21]
  Drug metabolism: metabolite_not_detected
[22]
  Drug metabolism: metabolite_detected
[23]
  Drug metabolism: metabolite_not_detected

## CC(C)=CCC[C@]1(C)C=Cc2c(O)c3c(c(CC=C(C)C)c2O1)O[C@]12C(C3=O)[C@@H](S(=O)(=O)O)[C@@H]3C[C@H]1C(C)(C)O[C@@]2(C/C=C(/C)C(=O)O)C3=O (some centres not stated)
[24]
  Drug metabolism: metabolite_detected
[25]
  Drug metabolism: metabolite_detected
[26]
  Retention_time: 19.4 min
